Experiments:
[1] = Inhibition of VLA-4 in rat serum binding to VCAM-1 in human Jurkat TM cells after 30 mins by fibronectin mediated cell adhesion assay; format: cell-based; settings: 0.5 h
Summary of the method: (§1)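 Cells were preincubated 30 min on wet ice with anti-α5 (5 µg/ml) and a compound dose–response, then allowed to bind 35 min at 37 °C, 5% CO2 to human plasma fibronectin-coated wells. Wells were washed 3× and read by fluorescence to give IC50.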

[2] = AUC in iv dosed Sprague-Dawley rat; format: ADME, organism-based; settings: plasma
Mus musculus [3] = assay: Inhibition of Eos influx in Black/6 mouse acute pulmonary cellular influx model at 10 mg/kg, po bid administered 1hr prior and 12 hrs post ova/alum challenge on day 28 and 29 relative to alpha4 antibody PS/2; format: functional
Summary of the method: (§2)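 Female Black/6 mice were sensitized i.p. with ova/alum on day 1, boosted on day 14, and challenged with aerosolized ova on days 28 and 29. Compound was given by oral gavage (5 ml/kg) twice daily on days 28–29, 1 h before and 12 h after challenge. BAL was collected on day 30, 48 h after the first challenge. Eosinophil influx was reported as % inhibition against vehicle or against PS/2 (anti-α4, 10 mg/kg iv, 2 h before first challenge).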

[4] = Oral bioavailability in Sprague-Dawley rat; format: ADME, organism-based; settings: in vivo
[5] = Inhibition of VLA-4 in mouse serum binding to VCAM-1 in human Jurkat TM cells after 30 mins by fibronectin mediated cell adhesion assay; format: cell-based; settings: 0.5 h
[6] = Inhibition of VLA-4 binding to VCAM-1 in human Jurkat TM cells after 30 mins by fibronectin mediated cell adhesion assay using BSA; format: cell-based
Summary of the method: as §1, with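 “Calcein-labelled Jurkat TM cells (10^5/well) in Hepes 20 mM, NaCl 140 mM, CaCl2 1 mM, MgCl2 1 mM, 0.3% BSA with activating anti-α4 TS2/16. Cells” for “Cells”, “bound” for “allowed to bind”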

[7] = Inhibition of VLA-4 in human serum binding to VCAM-1 in human Jurkat TM cells after 30 mins by fibronectin mediated cell adhesion assay; format: cell-based; settings: 0.5 h; summary of the method: as §1
[8] = AUC in po dosed Sprague-Dawley rat; format: ADME, organism-based; settings: plasma
Mus musculus [9] = assay: Inhibition of Eos influx in Black/6 mouse acute pulmonary cellular influx model at 3 mg/kg, po bid administered 1hr prior and 12 hrs post ova/alum challenge on day 28 and 29 relative to PS/2; format: functional; summary of the method: as §2
Mus musculus [10] = assay: Inhibition of Eos influx in Black/6 mouse acute pulmonary cellular influx model at 3 mg/kg, po bid administered 1hr prior and 12 hrs post ova/alum challenge on day 28 and 29 relative to vehicle-treated control; format: functional; summary of the method: as §2
[11] = Plasma concentration in po dosed Sprague-Dawley rat after 12 hrs; format: ADME, organism-based
Mus musculus [12] = assay: Inhibition of Eos influx in Black/6 mouse acute pulmonary cellular influx model at 10 mg/kg, po bid administered 1hr prior and 12 hrs post ova/alum challenge on day 28 and 29 relative to vehicle-treated control; format: functional; summary of the method: as §2
[13] = Inhibition of VLA-4 (unknown origin) binding to VCAM-1 in human Jurkat TM cells after 30 mins by fibronectin mediated cell adhesion assay; format: cell-based
Summary of the method: as §1, with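 “Calcein-labelled Jurkat TM cells (10^5/well) in Hepes 20 mM, NaCl 140 mM, CaCl2 1 mM, MgCl2 1 mM, 0.3% BSA with activating anti-α4 TS2/16. Cells” for “Cells”, “bound” for “allowed to bind”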

| AUC [2] [ng·h/mL] | bioavailability [4] [%] | AUC [8] [ng·h/mL] | concentration at 12 h [11] [ng/mL] | Compound | IC50 [1] [nM] | inhibition in vivo at 10 mg/kg (Mus musculus [3]) [%] | IC50 [5] [nM] | IC50 [6] [nM] | IC50 [7] [nM] | inhibition in vivo at 3 mg/kg (Mus musculus [9]) [%] | inhibition in vivo at 3 mg/kg (Mus musculus [10]) [%] | inhibition in vivo at 10 mg/kg (Mus musculus [12]) [%] | IC50 [13] [nM] |
| --- | --- | --- | --- | --- | --- | --- | --- | --- | --- | --- | --- | --- | --- |
| 111000 | 46 | 51000 | 180 | CCN(CC)c1ncc(N(CC)S(=O)(=O)c2ccc(F)cc2)c(N[C@@H](Cc2ccc(OC(=O)N3CCCC3)cc2)C(=O)O)n1 | – | – | – | – | – | – | – | – | 1 |
| 83000 | 34 | 28000 | 50 | CCN(CC)c1ncc(N(CC)S(=O)(=O)c2ccc(F)cc2F)c(N[C@@H](Cc2ccc(OC(=O)N3CCCC3)cc2)C(=O)O)n1 | – | – | – | – | – | – | – | – | 9 |
| 34000 | 16 | 6000 | 10 | CCN(CC)c1ncc(N(CC)S(=O)(=O)c2ccc(F)cc2)c(N[C@@H](Cc2ccc(OC(=O)N3CCC3)cc2)C(=O)O)n1 | – | – | – | – | – | – | – | – | 2 |
| 126000 | 33 | 42000 | 120 | C#CCN(c1cnc(N(CC)CC)nc1N[C@@H](Cc1ccc(OC(=O)N2CCCC2)cc1)C(=O)O)S(=O)(=O)c1ccc(F)cc1F | – | – | – | – | – | – | – | – | 13 |
| 90000 | 17 | 16000 | 100 | CCN(CC)c1ncc(N(C)S(=O)(=O)c2ccc(F)cc2F)c(N[C@@H](Cc2ccc(OC(=O)N3CCCC3)cc2)C(=O)O)n1 | – | – | – | – | – | – | – | – | 8 |

Further lines, the compound ahead of its results:

| Compound | AUC [2] [ng·h/mL] | bioavailability [4] [%] | AUC [8] [ng·h/mL] | concentration at 12 h [11] [ng/mL] | IC50 [1] [nM] | inhibition in vivo at 10 mg/kg (Mus musculus [3]) [%] | IC50 [5] [nM] | IC50 [6] [nM] | IC50 [7] [nM] | inhibition in vivo at 3 mg/kg (Mus musculus [9]) [%] | inhibition in vivo at 3 mg/kg (Mus musculus [10]) [%] | inhibition in vivo at 10 mg/kg (Mus musculus [12]) [%] | IC50 [13] [nM] |
| --- | --- | --- | --- | --- | --- | --- | --- | --- | --- | --- | --- | --- | --- |
| CCN(CC)c1ncc(N(C)S(=O)(=O)c2ccc(F)cc2)c(N[C@@H](Cc2ccc(OC(=O)N(C)C)cc2)C(=O)O)n1 | 27000 | 74 | 20000 | 120 | 280 | 80 | 6 | 2 | 45 | 5 | 3 | 45 | 2 |
| CCN(CC)c1ncc(N(C(C)C)S(=O)(=O)c2ccc(Cl)cc2)c(N[C@@H](Cc2ccc(OC(=O)N(C)C)cc2)C(=O)O)n1 | – | – | – | – | – | – | – | – | – | – | – | – | 4 |
| Cc1ccc(S(=O)(=O)N(C)c2cncnc2N[C@@H](Cc2ccc(OC(=O)N(C)C)cc2)C(=O)O)cc1 | – | – | – | – | – | – | – | – | – | – | – | – | 2 |
| CCN(CC)c1ncc(N(CC)S(=O)(=O)c2ccc(F)cc2)c(N[C@@H](Cc2ccc(OC(=O)N(C)C)cc2)C(=O)O)n1 | 32000 | 44 | 14000 | 60 | – | – | – | – | – | – | – | – | 1 |
| CCN(CC)c1ncc(N(C(C)C)S(=O)(=O)c2ccc(F)cc2)c(N[C@@H](Cc2ccc(OC(=O)N(C)C)cc2)C(=O)O)n1 | – | – | – | – | – | – | – | – | – | – | – | – | 5 |
